Source: PubChem (Sanford-Burnham Center for Chemical Genomics)
EBI2 block: blocks human EBI2 receptor beta-arrestin signaling; inhibition, % at 5 µM; P32249; EBI2 beta-arrestin recruitment, luminescence, 7a,25-OHC stimulated; hit rate 0.81% among 360,000; AID 651636; in the data active means inhibition above about 38%;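 further: enzyme fragment complementation signal reports receptor beta-arrestin coupling in cells; 0% = agonist plus DMSO wells and 100% = wells without agonist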
CXCR6 block: blocks human CXCR6 beta-arrestin recruitment. CHO-K1 PathHunter CXCR6 beta-arrestin, luminescence. inhibition, % at 20 µM. hit rate 0.36% among 360,000. AID 602244; in the data active means inhibition above about 34%, passing the limit was not always enough;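 further: antagonist mode with CXCL16 agonist at 10 nM final; 0% = 10 nM CXCL16 with DMSO and 100% = unstimulated wells without agonist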
Target sequence (O00574 whole entry, looked up): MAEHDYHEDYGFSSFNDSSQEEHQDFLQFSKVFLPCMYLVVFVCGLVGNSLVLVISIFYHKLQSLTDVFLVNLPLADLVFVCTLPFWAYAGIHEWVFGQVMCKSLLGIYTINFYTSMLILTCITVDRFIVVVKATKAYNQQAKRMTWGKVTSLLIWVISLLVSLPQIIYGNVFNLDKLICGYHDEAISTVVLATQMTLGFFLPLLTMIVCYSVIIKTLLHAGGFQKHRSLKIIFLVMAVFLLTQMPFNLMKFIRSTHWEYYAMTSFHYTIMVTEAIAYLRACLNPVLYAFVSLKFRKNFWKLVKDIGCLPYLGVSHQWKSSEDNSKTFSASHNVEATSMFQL
APJ agonist: APJ receptor agonism. CHO-K1 APJ PathHunter beta-arrestin, luminescence; 0% DMSO wells, 100% apelin. AID 2520. hit rate 0.11% among 330,000. activation, % at 20 µM. P35414;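 active means activation more than six SD over the plate average, tested at 20 µM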;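 further: 0% = DMSO alone and 100% = apelin-13 at 10 nM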
Target sequence (P35414 whole entry, looked up): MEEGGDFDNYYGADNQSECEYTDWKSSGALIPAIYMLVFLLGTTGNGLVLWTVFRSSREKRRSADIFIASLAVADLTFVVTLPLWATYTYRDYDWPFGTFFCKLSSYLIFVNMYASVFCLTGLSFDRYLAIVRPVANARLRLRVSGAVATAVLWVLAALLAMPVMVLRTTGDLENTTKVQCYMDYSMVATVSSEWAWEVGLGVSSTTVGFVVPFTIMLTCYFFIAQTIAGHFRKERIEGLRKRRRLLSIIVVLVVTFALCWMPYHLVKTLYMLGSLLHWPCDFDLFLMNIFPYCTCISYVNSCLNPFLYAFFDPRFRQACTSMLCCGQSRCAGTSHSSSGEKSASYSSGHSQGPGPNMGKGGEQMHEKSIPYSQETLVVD
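Material: CHO-K1 APJ beta-arrestin complementation cell line; Input: cell density 1000 per well; Incubation: compound stimulation 90 min at 25 °C, detection 60 min; Signal: luminescence from split beta-galactosidase complementation, Galacton Star/Emerald II substrate; Controls: DMSO-only wells as negative, 10 nM Apelin-13 as positive control.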
APJ antag: blocks the human apelin receptor APJ | inhibition, % at 20 µM | CHO-K1 APJ beta-arrestin complementation, luminescence | AID 2521 | P35414 | hit rate 0.32% among 330,000;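 active means inhibition above about 40% at 20 µM, limit read from the data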;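 further: cells challenged with 10 nM apelin-13 agonist together with compound; plate controls were apelin-13 plus DMSO wells for no effect and DMSO wells lacking apelin-13 for full effect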
CCR6 antag: antagonists of human CCR6 receptor | P51684 | CHO-K1 CCR6 PathHunter beta-arrestin, luminescence, CCL20-stimulated | hit rate 0.49% among 340,000 | AID 493098 | inhibition, % at 20 µM;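 active means compounds whose inhibition of the agonist-driven luminescence signal at 20 µM reaches about 50%, limit read from the data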;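 further: cells stimulated with CCL20 at 14 nM final; plate controls were DMSO with CCL20 for no effect and DMSO without agonist for full effect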
APJ ag confirm: APJ receptor agonism confirmation; activation, % at 20 µM; AID 2764; CHO-K1 APJ PathHunter beta-arrestin, luminescence; shares compounds with APJ agonist; hit rate 10% among 310;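 active means activation above 40%, taking the highest of four retests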;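 further: plate controls were DMSO wells for no effect and apelin-13 at 10 nM for full effect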
CXCR6 antag conf: confirmation of human CXCR6 receptor antagonists; inhibition, % at 20 µM; hit rate 65% among 700; AID 602409; shares compounds with CXCR6 block; CHO-K1 CXCR6 PathHunter beta-arrestin, luminescence;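 active means mean inhibition over four retests above 40%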;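 further: receptor stimulated with 10 nM CXCL16 agonist; beta-galactosidase fragment complementation upon beta-arrestin recruitment to receptor; plate controls were CXCL16 plus DMSO for no effect and DMSO without CXCL16 for full effect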
EBI2 conf: confirmation of human EBI2 receptor antagonists. hit rate 29% among 2,400. EBI2 beta-arrestin luminescence, 7a,25-OHC antagonism. AID 651997. shares compounds with EBI2 block. inhibition, % at 5 µM;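 active means inhibition of at least 50%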
EBI2 ag: counter-screen for EBI2 antagonists: EBI2 agonist activity. shares compounds with EBI2 block. EBI2-expressing cells, agonist mode, luminescence, 60 min; 0% vehicle, 100% 7α,25-dihydroxycholesterol control. activation, % at 5 µM. 2,400 tested, under 10 active. AID 652000;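 active means activation of at least 50%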
bGal cs: inhibits E. coli beta-galactosidase, counter-screen for EBI2 antagonists. shares compounds with EBI2 block. purified beta-galactosidase, luminescent Galacton Star, 15 min. inhibition, % at 5 µM. hit rate 1% among 2,400. AID 652176;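 active means replicate-average signal at least 3 plate SD below neutral wells, shown as high inhibition, flagging enzyme-inhibiting false positives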;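 further: 0% = DMSO wells with enzyme and 100% = wells lacking enzyme; higher means stronger loss of beta-gal luminescence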
* hit, by the source's call. Rows were chosen to be rich in hits. Some 1.5% of all compounds tested hit in one or more screens of this group.

What do the screens show for `Cc1nc(CS(=O)(=O)c2ccccc2)cc(Sc2ccccc2Cl)n1`?
EBI2 block: 43.1; CXCR6 block: -2.8; APJ agonist: -3.4; APJ antag: 22.3; CCR6 antag: -8.0

What do the screens show for `COc1ccc(C2CCCN2C(=S)Nc2ccc(C)c(C)c2)cc1OC` (stereo unspecified)?
EBI2 block: 6.9; CXCR6 block: -14.3; APJ agonist: -0.4; APJ antag: -15.1; CCR6 antag: 10.4

How did O=C(CN1C(=O)C2C3C=CC(C3)C2C1=O)OCC(=O)c1ccc(Cl)cc1 (stereo unspecified) do in these assays?
EBI2 block: 4.4; CXCR6 block: 3.4; APJ agonist: 9.4; APJ antag: 3.3; CCR6 antag: 13.0

How did COc1ccc2[nH]c3c(=O)n(/N=C/[C@H]4C(C)C=C(C)CC4C)c(=O)[nH]c3c2c1 (stereo partly specified) do in these assays?
EBI2 block: -7.9; CXCR6 block: -11.5; APJ agonist: 23.9*; APJ antag: -29.7; CCR6 antag: -2.0; APJ ag confirm: 27.6

What do the screens show for `CC1CCc2c(sc3ncnc(NCc4cccnc4)c23)C1` (stereo unspecified)?
EBI2 block: 4.2; CXCR6 block: 5.6; APJ agonist: -3.5; APJ antag: 14.3; CCR6 antag: 12.0

What do the screens show for `Nc1nc(SCC(=O)N2CCCCC2)[nH]c(=O)c1NC(=O)c1ccccc1F`?
EBI2 block: -5.1; CXCR6 block: -10.5; APJ agonist: 0.8; APJ antag: 8.9; CCR6 antag: -16.4

How did COc1ccc2cc(C(=O)N3CCN(C)CC3)[nH]c2c1 do in these assays?
EBI2 block: -11.6; CXCR6 block: -2.5; APJ agonist: -1.1; APJ antag: -2.4; CCR6 antag: 13.1

How did CC(C)C[C@@H](CO)N(Cc1ccccc1)S(=O)(=O)N(Cc1ccccc1)[C@H](CO)CC(C)C do in these assays?
EBI2 block: 10.5; CXCR6 block: -6.9; APJ agonist: 11.3*; APJ antag: -30.3; CCR6 antag: -29.7; APJ ag confirm: 17.7

How did COCCn1c(C)cc(/C=C2/SC(=O)N(CC(=O)N3CCCC3)C2=O)c1C do in these assays?
EBI2 block: -4.8; CXCR6 block: 7.1; APJ agonist: 2.0; APJ antag: 0.7; CCR6 antag: 6.9

How did Cc1c(Cl)sn(-c2ccc(Cl)cc2)c1=O do in these assays?
EBI2 block: 69.8*; CXCR6 block: 74.5*; APJ agonist: 25.6*; APJ antag: 38.3; CCR6 antag: 91.9*; APJ ag confirm: 26.3; CXCR6 antag conf: 94.5*

What do the screens show for `COc1cc(S(=O)(=O)N2CCN(Cc3ccc4c(c3)OCO4)CC2)ccc1NC(C)=O`?
EBI2 block: -2.4; CXCR6 block: -1.7; APJ agonist: 16.3*; APJ antag: -4.5; APJ ag confirm: -3.6

Results for CN(C)CCCN(C(=O)c1cc2cc([N+](=O)[O-])ccc2s1)c1nc2cc3c(cc2s1)OCCO3 ?
EBI2 block: -14.3; CXCR6 block: 6.4; APJ agonist: 42.6*; APJ antag: -3.6; CCR6 antag: 25.9; APJ ag confirm: 20.9

What do the screens show for `COc1cccc(/C=C2\C(=O)N(c3cccc(C)c3)C(=O)c3ccccc32)c1`?
EBI2 block: 16.7; CXCR6 block: -9.6; APJ agonist: -0.3; APJ antag: 9.2; CCR6 antag: 14.4

How did CCOC(=O)c1ccc(NC(=O)c2cccc(S(=O)(=O)N3CCOCC3)c2)cc1 do in these assays?
EBI2 block: 1.3; CXCR6 block: -25.9; APJ agonist: 13.7*; APJ antag: -20.1; CCR6 antag: 1.0; APJ ag confirm: 17.3

Results for Oc1ccc(/C=N/Nc2ccnc3cc(Cl)ccc23)cc1O ?
EBI2 block: 8.8; CXCR6 block: -11.5; APJ agonist: 15.3*; APJ antag: -55.6; CCR6 antag: 22.4; APJ ag confirm: 16.3

How did O=C(Nc1ccncc1)c1cc2ccccc2cc1O do in these assays?
EBI2 block: -34.9; CXCR6 block: -39.8; APJ agonist: 46.6*; APJ antag: -213.1; CCR6 antag: -32.5; APJ ag confirm: 33.0

What do the screens show for `O=C(NNC(=O)c1ccccc1F)C1=NN(c2ccccc2)C(=O)CC1`?
EBI2 block: -1.6; CXCR6 block: -0.8; APJ agonist: -5.6; APJ antag: 13.0; CCR6 antag: 10.5

How did CCc1ccc2nc(N(CCCN(C)C)C(=O)c3ccc(S(=O)(=O)N4CCc5ccccc5C4)cc3)sc2c1 do in these assays?
EBI2 block: -3.3; CXCR6 block: -1.1; APJ agonist: 59.5*; APJ antag: 6.1; CCR6 antag: -9.5; APJ ag confirm: 32.7

Results for CN(C)CCCN(C(=O)c1ccc([N+](=O)[O-])s1)c1nc2cc3c(cc2s1)OCCO3 ?
EBI2 block: -13.5; CXCR6 block: -9.9; APJ agonist: 130.6*; APJ antag: -145.1; CCR6 antag: -9.0; APJ ag confirm: 37.9

What do the screens show for `NC(=O)c1ccc(NC(=O)CSC(=O)c2ccccc2)cc1`?
EBI2 block: -1.4; CXCR6 block: 3.4; APJ agonist: -1.1; APJ antag: 0.9; CCR6 antag: -0.1

How did C/C(=N\Nc1ccc(Cl)c(C(=O)O)c1)c1ccccn1 do in these assays?
EBI2 block: 4.0; CXCR6 block: 4.2; APJ agonist: -0.7; APJ antag: 6.7; CCR6 antag: 5.3

Results for CCc1ccc(NC(=S)Nc2cccc3cnccc23)cc1 ?
EBI2 block: 50.4*; CXCR6 block: -4.9; APJ agonist: 15.0*; APJ antag: -113.1; CCR6 antag: 15.1; APJ ag confirm: -0.5; EBI2 conf: 9.4; EBI2 ag: -0.4; bGal cs: -3.4

Results for O=C(COC(=O)c1ccc2ncsc2c1)Nc1ccc(OC(F)(F)F)cc1 ?
EBI2 block: -2.9; CXCR6 block: -4.2; APJ agonist: 17.6*; APJ antag: 2.1; CCR6 antag: 4.8; APJ ag confirm: 12.5
